Activity calls are given as the source filed them.
Key:
PBMC [1] = assay: Induction of MIP1beta secretion in human PBMC; type: functional, cell-based
How it was run: (§1)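 Human PBMCs (5×10^6/mL; 1×10^6 per well) were cultured 24 h with TLR9 agonist 5 µg/mL or TLR7/8 agonist 100 µg/mL, alone or with antagonist at 1:4. Compounds were dissolved in PBS. Supernatant cytokines were measured by Luminex human 25-plex bead assay. One representative donor of six.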

[2] = molecular target: Toll-like receptor 7 (Homo sapiens) (UniProt Q9NYK1); assay: Agonist activity at TLR7/8 in human PBMC assessed as NF-kappaB activation at 100 ug/mL
PBMC [3] = assay: Induction of IL6 secretion in human PBMC; type: functional, cell-based; how it was run: as §1
PBMC [4] = assay: Induction of MIG secretion in human PBMC; type: functional, cell-based; how it was run: as §1
PBMC [5] = assay: Induction of MCP1 secretion in human PBMC; type: functional, cell-based; how it was run: as §1
PBMC [6] = assay: Induction of IL12 secretion in human PBMC; type: functional, cell-based; how it was run: as §1
PBMC [7] = assay: Induction of IFNalpha secretion in human PBMC; type: functional, cell-based; how it was run: as §1
PBMC [8] = assay: Induction of TNFalpha secretion in human PBMC; type: functional, cell-based; how it was run: as §1
PBMC [9] = assay: (§2) Induction of IP10 secretion in human PBMC; type: functional, cell-based; how it was run: as §1
PBMC [10] = assay: Induction of IFN-gamma secretion in human PBMC; type: functional, cell-based; how it was run: as §1
PBMC [11] = assay: as §2; type: functional, cell-based; how it was run: as §1; remark: listed apart in the source

Measured: Activity

Chain of Toll-like receptor 7 (Homo sapiens) (Q9NYK1 whole entry, looked up): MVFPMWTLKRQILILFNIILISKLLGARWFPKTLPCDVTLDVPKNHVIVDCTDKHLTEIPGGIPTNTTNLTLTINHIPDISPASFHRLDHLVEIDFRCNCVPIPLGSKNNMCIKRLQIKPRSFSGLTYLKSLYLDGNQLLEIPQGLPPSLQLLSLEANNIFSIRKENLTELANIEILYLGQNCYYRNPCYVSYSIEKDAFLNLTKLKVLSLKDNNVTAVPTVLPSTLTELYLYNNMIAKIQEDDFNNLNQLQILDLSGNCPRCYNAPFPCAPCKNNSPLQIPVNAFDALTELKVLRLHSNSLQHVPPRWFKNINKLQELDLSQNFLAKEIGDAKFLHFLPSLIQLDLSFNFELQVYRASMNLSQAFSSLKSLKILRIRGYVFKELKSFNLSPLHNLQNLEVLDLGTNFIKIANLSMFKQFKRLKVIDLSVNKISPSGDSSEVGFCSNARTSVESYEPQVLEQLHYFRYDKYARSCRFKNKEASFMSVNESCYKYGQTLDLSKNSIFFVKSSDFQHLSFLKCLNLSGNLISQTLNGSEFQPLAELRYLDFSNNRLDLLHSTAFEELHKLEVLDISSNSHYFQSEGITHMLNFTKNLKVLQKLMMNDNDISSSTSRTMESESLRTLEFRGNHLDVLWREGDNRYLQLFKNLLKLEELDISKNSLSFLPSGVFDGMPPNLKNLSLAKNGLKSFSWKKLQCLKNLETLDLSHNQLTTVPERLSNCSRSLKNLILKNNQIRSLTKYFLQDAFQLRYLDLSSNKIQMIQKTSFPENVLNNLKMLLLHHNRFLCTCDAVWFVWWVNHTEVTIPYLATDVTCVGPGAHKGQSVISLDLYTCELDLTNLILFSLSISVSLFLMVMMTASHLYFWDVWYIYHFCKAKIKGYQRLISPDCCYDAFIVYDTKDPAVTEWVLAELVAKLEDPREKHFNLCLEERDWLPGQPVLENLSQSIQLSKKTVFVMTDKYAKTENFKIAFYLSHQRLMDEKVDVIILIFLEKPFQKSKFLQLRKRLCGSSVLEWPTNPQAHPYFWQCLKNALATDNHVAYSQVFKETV

Nc1ccn([C@@H]2O[C@H](COP(=O)(S)O[C@H]3[C@@H](O)[C@H](n4ccc(=O)[nH]c4=O)O[C@@H]3COP(=O)(S)O[C@H]3[C@@H](O)[C@H](n4ccc(=O)[nH]c4=O)O[C@@H]3COP(=O)(S)O[C@H]3[C@@H](O)[C@H](n4ccc5c(=O)[nH]c(N)nc54)O[C@@H]3COP(=O)(S)O[C@H]3[C@@H](O)[C@H](n4ccc(=O)[nH]c4=O)O[C@@H]3COP(=O)(S)O[C@H]3[C@@H](O)[C@H](n4ccc(N)nc4=O)O[C@@H]3COP(=O)(S)O[C@H]3[C@@H](O)[C@H](n4ccc5c(=O)[nH]c(N)nc54)O[C@@H]3COP(=O)(S)O[C@H]3[C@@H](O)[C@H](n4ccc(=O)[nH]c4=O)O[C@@H]3CO)[C@@H](OP(=O)(S)OC[C@H]3O[C@@H](n4ccc(=O)[nH]c4=O)[C@H](O)[C@@H]3OP(=O)(S)OC[C@H]3O[C@@H](n4ccc5c(=O)[nH]c(N)nc54)[C@H](O)[C@@H]3OP(=O)(S)OCC(O)COP(=O)(S)O[C@H]3[C@@H](O)[C@H](n4ccc5c(=O)[nH]c(N)nc54)O[C@@H]3COP(=O)(S)O[C@H]3[C@@H](O)[C@H](n4ccc(=O)[nH]c4=O)O[C@@H]3COP(=O)(S)O[C@H]3[C@@H](O)[C@H](n4ccc(N)nc4=O)O[C@@H]3COP(=O)(S)O[C@H]3[C@@H](O)[C@H](n4ccc(=O)[nH]c4=O)O[C@@H]3COP(=O)(S)O[C@H]3[C@@H](O)[C@H](n4ccc(=O)[nH]c4=O)O[C@@H]3COP(=O)(S)O[C@H]3[C@@H](O)[C@H](n4ccc5c(=O)[nH]c(N)nc54)O[C@@H]3COP(=O)(S)O[C@H]3[C@@H](O)[C@H](n4ccc(=O)[nH]c4=O)O[C@@H]3COP(=O)(S)O[C@H]3[C@@H](O)[C@H](n4ccc(N)nc4=O)O[C@@H]3COP(=O)(S)O[C@H]3[C@@H](O)[C@H](n4ccc5c(=O)[nH]c(N)nc54)O[C@@H]3COP(=O)(S)O[C@H]3[C@@H](O)[C@H](n4ccc(=O)[nH]c4=O)O[C@@H]3CO)[C@H]2O)c(=O)n1 (stereo partly specified)
active: all assays above

Source: ChEMBL document CHEMBL1140884, “Oligodeoxyribonucleotide-based antagonists for Toll-like receptors 7 and 9” (2009)
